According to paper PMC7228743 (Science Advances, 2020):

Key:
[1] = Serum stability assay; format: in vitro ADME; conditions: 25% (v/v) pooled human serum, 37°C, 24 hours; RP-HPLC peak area at 215 nm
Procedure, shortened: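 Peptides dissolved in H2O/MeCN (70:30 v/v), diluted into 25% (v/v) aqueous pooled serum from human male AB plasma, and held at 37°C for 24 hours. Samples were quenched with an equal volume of MeCN on ice for 20 min, then centrifuged at 4°C for 15 min. Supernatant was diluted in H2O (0.1% TFA) to 0.1 mg/ml and run on RP-HPLC. Intact peptide was taken from the elution peak area at 215 nm.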

[2] = molecular target: hGLP-1R (Homo sapiens, UniProt P43220); test: In vitro GLP-1R activation assay; format: cell-based; conditions: ratio of cAMP EC50 values, 39.79 nM versus […]
Sequence of hGLP-1R (P43220 24-463): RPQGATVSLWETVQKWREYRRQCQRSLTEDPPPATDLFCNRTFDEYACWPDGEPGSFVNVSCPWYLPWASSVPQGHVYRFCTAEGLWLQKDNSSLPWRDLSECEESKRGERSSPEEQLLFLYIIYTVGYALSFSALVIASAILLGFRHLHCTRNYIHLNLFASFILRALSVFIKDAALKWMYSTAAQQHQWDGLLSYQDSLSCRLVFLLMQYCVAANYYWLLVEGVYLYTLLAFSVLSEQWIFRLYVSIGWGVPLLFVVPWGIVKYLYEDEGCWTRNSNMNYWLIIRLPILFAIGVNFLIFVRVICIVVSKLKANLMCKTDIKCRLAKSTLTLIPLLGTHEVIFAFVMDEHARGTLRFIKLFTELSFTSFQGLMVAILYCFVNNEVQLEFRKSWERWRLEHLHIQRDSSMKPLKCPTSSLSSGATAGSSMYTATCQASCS

CC[C@H](C)[C@@H](CN(CC(=O)N[C@@H](Cc1c[nH]c2ccccc12)CN(CC(=O)N[C@H](CN(CC(=O)NCCN(CC(N)=O)S(=O)(=O)CCN)S(=O)(=O)CCN)C(C)C)S(=O)(=O)CC(C)C)S(C)(=O)=O)NC(=O)CN(C[C@H](CCC(=O)O)NC(=O)CN(C[C@H](C)NC(=O)CN(C[C@H](CCCCN)NC(=O)CN(C[C@H](CCC(=O)O)NC(=O)CN(C[C@H](Cc1ccc(O)cc1)NC(=O)CN(C[C@H](CO)NC(=O)CN(C[C@H](CC(=O)O)NC(=O)CN(C[C@@H](NC(=O)CN(C[C@@H](NC(=O)CN(C[C@H](CCC(=O)O)NC(=O)CN(C[C@H](Cc1ccccc1)NC(C)=O)S(C)(=O)=O)S(C)(=O)=O)[C@@H](C)O)S(=O)(=O)Cc1ccccc1)[C@@H](C)O)S(C)(=O)=O)S(=O)(=O)CC(C)C)S(C)(=O)=O)S(=O)(=O)CC(C)C)S(C)(=O)=O)S(C)(=O)=O)S(=O)(=O)CCN)S(=O)(=O)Cc1ccccc1 [compound 3]
Stability in the presence of serum (in words) [1]: remarkable stability | Potency of 3 relative to capped GLP-1 2 (fold lower) [2]: ~ 10 fold

CC[C@H](C)[C@@H](CN(CC(=O)N[C@@H](Cc1c[nH]c2ccccc12)CN(CC(=O)N[C@H](CN(CC(=O)NCCN(CC(N)=O)S(=O)(=O)CCN)S(=O)(=O)CCN)C(C)C)S(=O)(=O)CC(C)C)S(C)(=O)=O)NC(=O)CN(C[C@H](CCC(=O)O)NC(=O)CN(C[C@H](C)NC(=O)CN(C[C@H](CCCCN)NC(=O)CN(C[C@H](CCC(=O)O)NC(=O)CN(C[C@H](Cc1ccc(O)cc1)NC(=O)CN(C[C@H](CO)NC(=O)CN(C[C@H](CC(=O)O)NC(=O)CN(C[C@@H](NC(=O)CN(C[C@@H](NC(=O)CN(C[C@H](CCC(=O)O)NC(=O)CN(C[C@H](Cc1ccccc1)NC(C)=O)S(C)(=O)=O)S(C)(=O)=O)[C@@H](C)O)S(=O)(=O)Cc1ccccc1)[C@@H](C)O)S(C)(=O)=O)S(=O)(=O)CC(C)C)S(=O)(=O)c1ccc(OC)cc1)S(=O)(=O)CC(C)C)S(C)(=O)=O)S(C)(=O)=O)S(=O)(=O)CCN)S(=O)(=O)Cc1ccccc1 [compound 5]
Stability in the presence of serum (in words) [1]: remarkable stability
